From ChEMBL document CHEMBL4689842, “EUbOPEN Chemogenomics Library wave 1” (2021)

System: Fibroblast
Assay: Multiplex assay against human fibroblast
Type: toxicity, cell-based
Summary of the method: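 Compound was added to live cells that had been stained at seeding with Hoechst33342, BioTracker Green Microtubule Cytoskeleton Dye, MitoTracker Red and Annexin V Alexa Fluor 680, and imaging followed on a CQ1 microscope at 37°C and 5% CO2. CellPathfinder machine-learning gating divided cells into Hoechst high-intensity objects or normal cells, normal cells into healthy, pyknosed or fragmented nuclei, and pyknosed cells into mitotic or apoptotic. Tubulin, mitochondrial-mass and membrane-permeability phenotypes are per cents of healthy-nucleus cells.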

[1] = 12 h, 1 µM, compound concentration 1 uM, replicate 1
[2] = 12 h, 1 µM, compound concentration 1 uM, replicate 2
[3] = 12 h, 10 µM, compound concentration 10 uM, replicate 1
[4] = 12 h, 10 µM, compound concentration 10 uM, replicate 2
[5] = 24 h, 1 µM, compound concentration 1 uM, replicate 1
[6] = 24 h, 1 µM, compound concentration 1 uM, replicate 2
[7] = 24 h, 10 µM, compound concentration 10 uM, replicate 1
[8] = 24 h, 10 µM, compound concentration 10 uM, replicate 2
[9] = 48 h, 1 µM, compound concentration 1 uM, replicate 1
[10] = 48 h, 1 µM, compound concentration 1 uM, replicate 2
[11] = 48 h, 10 µM, compound concentration 10 uM, replicate 1
[12] = 48 h, 10 µM, compound concentration 10 uM, replicate 2

Q: CN1CCN(CCOc2cc(OC3CCOCC3)c3c(Nc4c(Cl)ccc5c4OCO5)ncnc3c2)CC1 [SARACATINIB] was tested. Which “Population Apoptotic (%)” value [1] did it give?
A: Its value is 59%.

Q: What about the “Population Fragmented Nuclei (%)” value [1] of the same molecule?
A: The value was 22%.

Q: And the “Population Healthy Nuclei (%)” value [1]?
A: The value was 49%.

Q: What about the “Population Hoechst High Intensity Objects (%)” value [1] of the same molecule?
A: Its value is 10%.

Q: What about the “Population Membrane Permeable-Phenotype (%)” value [1] of the same molecule?
A: Its value is 24%.

Q: What about the “Population Mitochondria Different-Phenotype (%)” value [1] of the same molecule?
A: Its value is 9%.

Q: What about the “Population Mitotic Cells (%)” value [1] of the same molecule?
A: Its value is 40%.

Q: What about the “Population Normal (%)” value [1] of the same molecule?
A: Its value is 89%.

Q: And the “Population Pyknosed Nuclei (%)” value [1]?
A: Its value is 27%.

Q: What about the “Population Tubulin-Different-Phenotype (%)” value [1] of the same molecule?
A: The value was 43%.

Q: And the “Population Apoptotic (%)” value [2]?
A: Its value is 70%.

Q: What about the “Population Fragmented Nuclei (%)” value [2] of the same molecule?
A: Its value is 9%.

Q: And the “Population Healthy Nuclei (%)” value [2]?
A: Its value is 72%.

Q: And the “Population Membrane Permeable-Phenotype (%)” value [2]?
A: The value was 0%.

Q: What about the “Population Mitochondria Different-Phenotype (%)” value [2] of the same molecule?
A: The value was 23%.

Q: What about the “Population Mitotic Cells (%)” value [2] of the same molecule?
A: Its value is 30%.

Q: What about the “Population Normal (%)” value [2] of the same molecule?
A: The value was 90%.

Q: What about the “Population Pyknosed Nuclei (%)” value [2] of the same molecule?
A: Its value is 18%.

Q: And the “Population Tubulin-Different-Phenotype (%)” value [2]?
A: The value was 10%.

Q: And the “Population Apoptotic (%)” value [3]?
A: The value was 60%.

Q: What about the “Population Fragmented Nuclei (%)” value [3] of the same molecule?
A: Its value is 20%.

Q: What about the “Population Healthy Nuclei (%)” value [3] of the same molecule?
A: The value was 57%.

Q: And the “Population Hoechst High Intensity Objects (%)” value [3]?
A: The value was 13%.

Q: And the “Population Membrane Permeable-Phenotype (%)” value [3]?
A: Its value is 16%.

Q: What about the “Population Mitochondria Different-Phenotype (%)” value [3] of the same molecule?
A: Its value is 21%.

Q: And the “Population Mitotic Cells (%)” value [3]?
A: The value was 39%.

Q: What about the “Population Normal (%)” value [3] of the same molecule?
A: Its value is 86%.

Q: And the “Population Pyknosed Nuclei (%)” value [3]?
A: Its value is 21%.

Q: And the “Population Tubulin-Different-Phenotype (%)” value [3]?
A: The value was 91%.

Q: What about the “Population Apoptotic (%)” value [4] of the same molecule?
A: Its value is 75%.

Q: What about the “Population Fragmented Nuclei (%)” value [4] of the same molecule?
A: Its value is 9%.

Q: And the “Population Healthy Nuclei (%)” value [4]?
A: Its value is 71%.

Q: And the “Population Hoechst High Intensity Objects (%)” value [4]?
A: The value was 7%.

Q: What about the “Population Membrane Permeable-Phenotype (%)” value [4] of the same molecule?
A: The value was 21%.

Q: What about the “Population Mitochondria Different-Phenotype (%)” value [4] of the same molecule?
A: Its value is 100%.

Q: And the “Population Mitotic Cells (%)” value [4]?
A: The value was 25%.

Q: And the “Population Normal (%)” value [4]?
A: The value was 92%.

Q: And the “Population Pyknosed Nuclei (%)” value [4]?
A: Its value is 18%.

Q: And the “Population Tubulin-Different-Phenotype (%)” value [4]?
A: The value was 100%.

Q: And the “Population Apoptotic (%)” value [5]?
A: The value was 47%.

Q: And the “Population Fragmented Nuclei (%)” value [5]?
A: The value was 22%.

Q: What about the “Population Healthy Nuclei (%)” value [5] of the same molecule?
A: Its value is 61%.

Q: What about the “Population Hoechst High Intensity Objects (%)” value [5] of the same molecule?
A: The value was 12%.

Q: And the “Population Membrane Permeable-Phenotype (%)” value [5]?
A: Its value is 17%.

Q: And the “Population Mitochondria Different-Phenotype (%)” value [5]?
A: The value was 6%.

Q: What about the “Population Mitotic Cells (%)” value [5] of the same molecule?
A: Its value is 52%.

Q: And the “Population Normal (%)” value [5]?
A: Its value is 87%.

Q: What about the “Population Pyknosed Nuclei (%)” value [5] of the same molecule?
A: The value was 16%.

Q: And the “Population Tubulin-Different-Phenotype (%)” value [5]?
A: Its value is 35%.

Q: And the “Population Apoptotic (%)” value [6]?
A: Its value is 50%.

Q: And the “Population Fragmented Nuclei (%)” value [6]?
A: The value was 14%.

Q: And the “Population Healthy Nuclei (%)” value [6]?
A: The value was 67%.

Q: What about the “Population Hoechst High Intensity Objects (%)” value [6] of the same molecule?
A: Its value is 8%.

Q: What about the “Population Membrane Permeable-Phenotype (%)” value [6] of the same molecule?
A: The value was 6%.

Q: What about the “Population Mitochondria Different-Phenotype (%)” value [6] of the same molecule?
A: The value was 13%.

Q: What about the “Population Mitotic Cells (%)” value [6] of the same molecule?
A: Its value is 50%.

Q: And the “Population Normal (%)” value [6]?
A: The value was 91%.

Q: And the “Population Pyknosed Nuclei (%)” value [6]?
A: Its value is 18%.

Q: And the “Population Tubulin-Different-Phenotype (%)” value [6]?
A: The value was 4%.

Q: And the “Population Apoptotic (%)” value [7]?
A: The value was 50%.

Q: What about the “Population Fragmented Nuclei (%)” value [7] of the same molecule?
A: Its value is 32%.

Q: And the “Population Healthy Nuclei (%)” value [7]?
A: The value was 57%.

Q: And the “Population Hoechst High Intensity Objects (%)” value [7]?
A: Its value is 26%.

Q: And the “Population Membrane Permeable-Phenotype (%)” value [7]?
A: The value was 11%.

Q: What about the “Population Mitochondria Different-Phenotype (%)” value [7] of the same molecule?
A: The value was 22%.

Q: What about the “Population Mitotic Cells (%)” value [7] of the same molecule?
A: The value was 50%.

Q: What about the “Population Normal (%)” value [7] of the same molecule?
A: The value was 73%.

Q: What about the “Population Pyknosed Nuclei (%)” value [7] of the same molecule?
A: Its value is 10%.

Q: What about the “Population Tubulin-Different-Phenotype (%)” value [7] of the same molecule?
A: The value was 89%.

Q: What about the “Population Apoptotic (%)” value [8] of the same molecule?
A: The value was 85%.

Q: And the “Population Fragmented Nuclei (%)” value [8]?
A: Its value is 11%.

Q: What about the “Population Healthy Nuclei (%)” value [8] of the same molecule?
A: The value was 54%.

Q: And the “Population Hoechst High Intensity Objects (%)” value [8]?
A: Its value is 8%.

Q: What about the “Population Membrane Permeable-Phenotype (%)” value [8] of the same molecule?
A: The value was 21%.

Q: And the “Population Mitochondria Different-Phenotype (%)” value [8]?
A: Its value is 96%.

Q: What about the “Population Mitotic Cells (%)” value [8] of the same molecule?
A: The value was 14%.

Q: And the “Population Normal (%)” value [8]?
A: Its value is 91%.

Q: And the “Population Pyknosed Nuclei (%)” value [8]?
A: The value was 34%.

Q: What about the “Population Tubulin-Different-Phenotype (%)” value [8] of the same molecule?
A: The value was 93%.

Q: And the “Population Apoptotic (%)” value [9]?
A: The value was 55%.

Q: What about the “Population Fragmented Nuclei (%)” value [9] of the same molecule?
A: Its value is 40%.

Q: And the “Population Healthy Nuclei (%)” value [9]?
A: Its value is 52%.

Q: What about the “Population Hoechst High Intensity Objects (%)” value [9] of the same molecule?
A: The value was 10%.

Q: What about the “Population Membrane Permeable-Phenotype (%)” value [9] of the same molecule?
A: The value was 11%.

Q: And the “Population Mitochondria Different-Phenotype (%)” value [9]?
A: The value was 2%.

Q: What about the “Population Mitotic Cells (%)” value [9] of the same molecule?
A: Its value is 44%.

Q: And the “Population Normal (%)” value [9]?
A: Its value is 89%.

Q: And the “Population Pyknosed Nuclei (%)” value [9]?
A: Its value is 6%.

Q: What about the “Population Tubulin-Different-Phenotype (%)” value [9] of the same molecule?
A: Its value is 31%.

Q: What about the “Population Apoptotic (%)” value [10] of the same molecule?
A: Its value is 66%.

Q: What about the “Population Fragmented Nuclei (%)” value [10] of the same molecule?
A: The value was 31%.

Q: And the “Population Healthy Nuclei (%)” value [10]?
A: The value was 66%.

Q: What about the “Population Hoechst High Intensity Objects (%)” value [10] of the same molecule?
A: The value was 41%.

Q: And the “Population Membrane Permeable-Phenotype (%)” value [10]?
A: Its value is 15%.

Q: What about the “Population Mitochondria Different-Phenotype (%)” value [10] of the same molecule?
A: Its value is 1%.

Q: And the “Population Mitotic Cells (%)” value [10]?
A: The value was 33%.

Q: What about the “Population Normal (%)” value [10] of the same molecule?
A: Its value is 58%.

Q: And the “Population Pyknosed Nuclei (%)” value [10]?
A: Its value is 2%.

Q: And the “Population Tubulin-Different-Phenotype (%)” value [10]?
A: Its value is 51%.

Q: What about the “Population Apoptotic (%)” value [11] of the same molecule?
A: Its value is 71%.

Q: And the “Population Fragmented Nuclei (%)” value [11]?
A: Its value is 31%.

Q: And the “Population Healthy Nuclei (%)” value [11]?
A: Its value is 62%.

Q: And the “Population Hoechst High Intensity Objects (%)” value [11]?
A: Its value is 35%.

Q: And the “Population Membrane Permeable-Phenotype (%)” value [11]?
A: Its value is 8%.

Q: What about the “Population Mitochondria Different-Phenotype (%)” value [11] of the same molecule?
A: The value was 13%.

Q: And the “Population Mitotic Cells (%)” value [11]?
A: Its value is 28%.

Q: And the “Population Normal (%)” value [11]?
A: The value was 64%.

Q: What about the “Population Pyknosed Nuclei (%)” value [11] of the same molecule?
A: Its value is 6%.

Q: What about the “Population Tubulin-Different-Phenotype (%)” value [11] of the same molecule?
A: The value was 89%.

Q: What about the “Population Apoptotic (%)” value [12] of the same molecule?
A: The value was 0%.

Q: And the “Population Fragmented Nuclei (%)” value [12]?
A: Its value is 44%.

Q: And the “Population Healthy Nuclei (%)” value [12]?
A: The value was 55%.

Q: And the “Population Hoechst High Intensity Objects (%)” value [12]?
A: Its value is 27%.

Q: What about the “Population Membrane Permeable-Phenotype (%)” value [12] of the same molecule?
A: Its value is 12%.

Q: And the “Population Mitochondria Different-Phenotype (%)” value [12]?
A: Its value is 23%.

Q: What about the “Population Mitotic Cells (%)” value [12] of the same molecule?
A: The value was 0%.

Q: What about the “Population Normal (%)” value [12] of the same molecule?
A: The value was 72%.

Q: And the “Population Pyknosed Nuclei (%)” value [12]?
A: Its value is 0%.

Q: And the “Population Tubulin-Different-Phenotype (%)” value [12]?
A: The value was 93%.
